The values below come from publication PMC4084622 (Journal of Medicinal Chemistry, 2014).

The test system of one test is M. smegmatis. The following applies: cited from earlier work.
Test [1] relates to M. tuberculosis. Conditions: cited from earlier work.
Test [2] concerns M. smegmatis cells, ATP synthesis. In words: ATP/ADP determination in M. smegmatis cells. It is filed as cell-based, Mycobacterium smegmatis. In a few lines: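 Cells grown 8 h in Middlebrook 7H9-ADC-Tween 80 and diluted to OD600 of 2. Test compounds added at several concentrations, with incubation at 37 °C and 200 rpm. ATP/ADP ratio read with a commercial ADP/ATP ratio kit after 10 and 60 min.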

A further test deals with T1, human SQS (Homo sapiens, UniProt P37268).
T1 sequence (P37268 1-417): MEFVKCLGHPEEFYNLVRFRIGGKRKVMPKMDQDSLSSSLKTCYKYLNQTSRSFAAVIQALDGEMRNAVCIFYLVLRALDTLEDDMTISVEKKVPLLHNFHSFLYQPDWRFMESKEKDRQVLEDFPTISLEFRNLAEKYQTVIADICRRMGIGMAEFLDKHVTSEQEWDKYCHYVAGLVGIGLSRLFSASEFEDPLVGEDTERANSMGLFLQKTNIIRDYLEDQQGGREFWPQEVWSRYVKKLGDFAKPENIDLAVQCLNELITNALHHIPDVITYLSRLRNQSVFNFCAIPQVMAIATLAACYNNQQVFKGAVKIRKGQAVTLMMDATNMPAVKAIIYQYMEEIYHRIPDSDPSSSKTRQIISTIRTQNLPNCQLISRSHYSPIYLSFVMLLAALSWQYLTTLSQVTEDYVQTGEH
In words: Human SQS inhibition. It is filed as biochemical. The following applies: human SQS, weak activity.

The next test concerns the target T2, SaCrtM (Staphylococcus aureus, UniProt A9JQL9).
T2 sequence (A9JQL9 1-287): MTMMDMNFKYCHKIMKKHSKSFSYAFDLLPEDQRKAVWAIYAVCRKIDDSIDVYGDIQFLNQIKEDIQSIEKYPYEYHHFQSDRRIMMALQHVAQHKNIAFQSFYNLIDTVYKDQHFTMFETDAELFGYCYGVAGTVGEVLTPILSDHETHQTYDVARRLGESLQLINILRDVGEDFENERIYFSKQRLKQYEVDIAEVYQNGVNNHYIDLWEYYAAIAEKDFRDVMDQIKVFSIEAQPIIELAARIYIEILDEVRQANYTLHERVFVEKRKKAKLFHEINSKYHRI
In words: SaCrtM inhibition. It is filed as biochemical, S. aureus. Conditions: SaCrtM, weak activity.

Another test deals with E. coli. Nature of the test: microbe, parasite or virus in culture. The class given is cell-based. Conditions: Escherichia coli, read-out: Ec IC50.
The test system of another test is S. cerevisiae. Nature of the test: microbe, parasite or virus in culture. The class given is cell-based, Saccharomyces cerevisiae. Conditions: Saccharomyces cerevisiae, read-out: Sc IC50.
Test [3] relates to S. aureus (MRSA USA300 strain). Nature of the test: microbe, parasite or virus in culture. The class given is cell-based. The following applies: Staphylococcus aureus, MRSA|USA300, read-out: Sa MIC, MRSA USA300 strain.
Test [4] deals with M. tuberculosis. In words: microbe, parasite or virus in culture. It is filed as cell-based, Mycobacterium tuberculosis. The following applies: Mycobacterium tuberculosis.
The subject of another test is C. albicans. In words: microbe, parasite or virus in culture. It is filed as cell-based. The following applies: Candida albicans, read-out: Ca IC50.
The test system of another test is B. subtilis. Nature of the test: microbe, parasite or virus in culture. The class given is cell-based. The following applies: Bacillus subtilis, read-out: Bs IC50.
In the next test the test system is MCF-7. Nature of the test: cells. It is filed as cell-based. Conditions: Homo sapiens, MCF7, read-out: MCF-7 IC50.

In brackets after ≈: the same amount, converted by molar mass. Like-named read-outs stand apart in the source and are kept apart here.

With `CC[C@@H](CO)NCCN[C@@H](CC)CO` [compound 2, ethambutol], in the test with M. smegmatis, the “Ms MIC” value is 1 µg/mL. In the test on M. tuberculosis [1], the “Mt MIC” value was 2 µg/mL.
On to `CC(C)=CCC/C(C)=C/CNCCOC1C2CC3CC(C2)CC1C3` (stereo not shown) [compound 3], for which the “effect on ATP synthesis” value in test [2] was “inhibition of ATP synthesis”. Also, the activity at human SQS and on SaCrtM was around 100 µM throughout. The IC50 (commonly the concentration that inhibits the measured activity by half) in the test with E. coli worked out at 2.8 µg/mL (≈ 8.45 µM); with S. cerevisiae, 1.8 µg/mL (≈ 5.43 µM); in the test on C. albicans it was 12 µg/mL (≈ 36.2 µM); with B. subtilis it was 16 µg/mL (≈ 48.3 µM); with MCF-7 it was 10 µg/mL (≈ 30.2 µM). Also, the MIC is around 8 µg/mL (≈ 24.1 µM) in test [3], 0.02 to 0.05 µg/mL with M. tuberculosis [4] (read-out: Mt MIC) and 0.06 to 0.15 µM in the test on M. tuberculosis [4] (read-out: Mt MIC (in parentheses)).
